High-throughput results as filed in PubChem BioAssay.
PolyA inh: polyadenylation inhibitors in yeast reporter cells, primary screen, luminescence, S. cerevisiae; S. cerevisiae SKY197-pL101 polyadenylation reporter, beta-gal luminescence; efflux-impaired pdr1/pdr3 knockout yeast; score 100 = 6 SD above DMSO; activity score, % at 12 µM; actives 0.02% (n = 300,000); AID 1875, 2009;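 active = lowest replicate activity score at least 50, where 100 means six control SD above control mean; inconclusive = lowest score under 50 but half or more replicates reach 50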;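 also: yeast exposed to compound for 9 h at 30 °C; higher score means more reporter readthrough which indicates perturbed polyadenylation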
NALP1 inh: NALP1 inflammasome inhibitors in reconstituted yeast, colorimetric, S. cerevisiae, triplicate retest. S. cerevisiae NALP1/ASC/caspase-1 growth, X-gal OD620, 72 h. inhibition, % at 10 µM. actives 0.61% (n = 280,000); in the data active = inhibition mostly above about 24%, no sharp cut-off; inactive = mostly below about 32%
Arr AP2 block: inhibitors of beta-arrestin/AP2 binding, primary screen, biochemical, GPCR trafficking, flow cytometry | beta-arrestin 1 C-terminal peptide binding to AP2 beta2-adaptin appendage (human) | FITC-arrestin peptide / GST-AP2 beads; AP2 beta2 appendage carries R879A mutation | inhibition, % at 10 µM | actives 0.31% (n = 340,000);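 active = inhibition above a set limit, near 3 SD of compounds lacking own fluorescence, cut at about 54% in these data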;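 also: plate controls were DMSO wells for no effect and 5 µM unlabelled arrestin peptide for full effect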
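test system = AP2 appendage R879A on GSH beads | buffer or medium = PBS plus Tween 20 (0.05%) and BSA (0.1%) | incubation = 12 min plus 1 h, RT | detection = bead flow cytometry, FITC channel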
DSG3 Ab inh: inhibitors of pemphigus antibody binding to DSG3, primary screen, biochemical, bead-based, flow cytometry, scFv-GFP. Desmoglein-3 (Homo sapiens), P32926. DSG3-coupled beads, scFv-anti-DSG3-GFP binding; hits give low values. AID 588358, 2011. binding (percent of control), % at 10 µM. actives 0.48% (n = 310,000);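 active = binding more than 3 SD below its plate's average and above zero; inconclusive = below that plate limit but binding exactly zero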;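 also: hits lower antibody fragment binding to DSG3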
ALR H2O2 inh: inhibitors of human ALR sulfhydryl oxidase, primary screen, biochemical, H2O2 detection, HRP-luminol luminescence, single point; FAD-linked sulfhydryl oxidase ALR (Homo sapiens), P55789; purified ALR, DTT oxidation; inhibition, % (no concentration beside the values); actives 3.8% (n = 290,000);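 active = mean replicate inhibition above about 79%, with every replicate also reaching it, limit read from the data; inconclusive = only one of the two criteria met; inactive = mean below limit and not every replicate reaching it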
Target sequence (P55789 whole entry, looked up): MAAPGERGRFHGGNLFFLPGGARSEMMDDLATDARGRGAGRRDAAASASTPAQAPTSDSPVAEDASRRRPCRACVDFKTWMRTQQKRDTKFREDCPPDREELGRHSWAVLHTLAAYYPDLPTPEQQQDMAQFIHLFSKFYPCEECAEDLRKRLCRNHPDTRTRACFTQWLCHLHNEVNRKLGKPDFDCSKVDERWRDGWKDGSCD
NLRP3 yeast inh: NALP3 inflammasome inhibitors in reconstituted yeast, primary screen, luminescence, uHTS; actives 0.39% (n = 330,000); Yeast reconstituted NLRP3/ASC/caspase-1, beta-gal luminescence, 24 h; inhibition, % at 10 µM; AID 2825, 2010;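 active = inhibition of 50% or more; inactive = inhibition below 50%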;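 also: plate controls were induced DMSO wells for no effect and uninduced yeast grown without galactose for full effect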
Starred values were filed as active, the others as inactive; ? = inconclusive; / = not tested or not shown. Sampled rows, rich in hits. Any-hit rate of the full collection: about 4.6%.

SMILES	PolyA inh	NALP1 inh	Arr AP2 block	DSG3 Ab inh	ALR H2O2 inh	NLRP3 yeast inh
O=C(Cn1nnc(-c2ccccc2NC(=O)c2ccco2)n1)Nc1ccccc1	-4.5	2.5	-4.8	6.9*	-2.3	7.7
Cc1c(NC(=S)/C=C2\N(C)c3ccccc3C2(C)C)c(=O)n(-c2ccccc2)n1C	-6.4	2.5	0.9	104.0	95.4*	-4.7
O=C(CSc1nc(-c2ccccc2Cl)ns1)NCc1ccc2c(c1)OCO2	-13.9	22.8	-5.3	74.7*	/	21.9
C/C(=N\NC(=O)c1nnn(-c2nonc2N)c1CN(C)c1ccccc1)c1cccnc1	-17.7	25.2	-1.4	125.1	-9.7	5.8
CNC(=S)NN=C(C)CCCC(C)=NNC(=S)NC	/	/	26.6	90.5	/	/
COCCn1c(SCC(=O)Nc2ccc(C(N)=O)cc2)nc2c([nH]c3ccccc32)c1=O	-5.0	13.0	32.8	89.8	99.3*	7.7
COc1cc2c(cc1OC)n(CC(=O)NC1CCCCCC1)n1c(C)cc(=O)nc21	9.3	3.3	46.8	100.6	-5.5	9.6
Cc1[nH]nc(-c2cccnc2)c1N=NN(C)C	/	/	-13.2	95.5	/	/
O=C(Cc1coc2cc(O)ccc12)NNC(=O)c1ccc(Br)s1	/	/	0.7	/	99.3*	0.3
CCCCN(C(=O)c1cc2c(s1)CCC2)c1c(N)n(CCCC)c(=O)[nH]c1=O	22.7	/	-11.7	101.0	-0.7	-0.6
O=C(Nc1ccc(Cl)c(C(=O)N2CCOCC2)c1)c1ccccc1	18.7	2.5	6.1	110.6	-4.8	6.9
O=C(NCc1ccccc1)C1CCCN(C(=O)c2ccc(F)cc2)C1 (stereo not given)	/	/	2.5	100.9	/	22.2
Nc1c(C(=O)N2CCOCC2)sc(=S)n1-c1ccccc1	-10.6	-9.2	3.8	106.3	92.6*	-10.7
Cc1nc(-c2ccc3c(c2)OCCCO3)cs1	8.0	42.0*	1.4	106.8	-0.4	17.4
Cc1ccc(C(=O)Nc2nc(-c3ccccn3)cs2)s1	/	/	25.9	109.2	86.9*	39.8
Oc1ccccc1C=NC1=NN(c2cccc(C(F)(F)F)c2)CC1	-4.1	-140.4	16.7	96.5	78.3*	13.0
COc1cc(NS(=O)(=O)c2ccc(NC(=O)/C=C/c3ccc([N+](=O)[O-])cc3)cc2)ncn1	-0.7	13.6	6.1	94.5	-5.2	17.0
COC(=O)CCC(=O)OC1(C)C(=O)C=C2C=C(c3ccsc3)OC=C2C1=O (stereo not given)	-3.7	/	5.5	43.1*	-12.3	-0.8
Cc1noc(C)c1C(=O)Nc1nc(-c2cccs2)cs1	/	/	3.7	102.3	?	39.1
COC(=O)c1ccc(OCCN2CCCCCC2)cc1	-0.7	17.6	2.9	106.7	-32.1	11.6
O=C(COC(=O)CCc1nc2ccccc2c(=O)[nH]1)Nc1ccccc1	/	/	9.8	109.8	/	1.0
CC1(C)CC(=O)C2=C(C1)OC1=C(C(=O)CC(C)(C)C1)C2c1ccc(O)c([N+](=O)[O-])c1	10.3	5.9	1.4	106.3	-5.3	-6.8
CCc1ccccc1N(CC(=O)N1CCN(c2ccccc2)CC1)S(C)(=O)=O	2.1	1.4	-0.9	99.1	97.7*	-5.6
Cc1cc(C)c(NS(=O)(=O)c2cccc3cccnc23)c(C)c1	-4.0	10.0	-9.0	109.7	-5.6	24.7
C/C=C\C=C/C(=O)Nc1cccc(C2=NOC3(C2)C[C@@H](C(N)=O)N(C(=O)/C=C/C=C\C)C3)c1 (stereo not given in full)	-11.8	/	-16.3	68.2*	4.4	5.4
SMILES	PolyA inh	NALP1 inh	Arr AP2 block	DSG3 Ab inh	ALR H2O2 inh	NLRP3 yeast inh
CCCN(C(=O)CCNC(=O)Cn1cnc2ccccc2c1=O)c1cccc(C)c1	-5.3	-6.9	3.9	92.5	-0.2	9.4
CCCCCCCC(=O)N/N=C/c1ccco1	16.3	3.0	38.1	103.1	43.1	17.1
N#Cc1c(NC(=O)CN2CCOCC2)oc(-c2ccccc2)c1-c1ccccc1	-3.4	10.0	2.5	102.3	98.7*	-6.2
COc1cc(Sc2ccc(C)cc2)c(OC)cc1N	-12.8	2.5	5.1	80.1*	98.4*	23.9
O=C(c1nc[nH]c1C(=O)N1CCN(c2ccccc2)CC1)N1CCN(c2ccccc2)CC1	/	/	22.5	101.8	93.4*	0.6
CC(NC(=O)c1cccc(S(=O)(=O)N2CCN(Cc3ccccc3)CC2)c1)c1ccc(Br)cc1 (stereo not given)	-9.7	18.0	18.9	/	-0.6	11.1
CC[C@@]1(C(=O)OC)N[C@H](CN(C)C(=O)NC(C)C)[C@@H]2C(=O)N(C)C(=O)[C@@H]21	/	/	-1.4	88.7	/	-3.5
COc1ccc(-c2nnc(SCC(=O)Nc3ncc(C)s3)n2-c2ccccc2)cc1OC	5.9	-2.7	-3.3	100.2	-4.1	-3.7
COc1ccccc1NS(=O)(=O)c1ccc(C(=O)NCC(c2cccs2)N2CCOCC2)cc1 (stereo not given)	/	/	-5.0	102.9	-5.3	11.2
CSCCCNC(=S)Nc1ccc(N2CCOCC2)cc1N1CCOCC1	-12.0	1.7	-30.3	104.2	95.6*	0.6
O=[N+]([O-])c1cccnc1N1CCC(c2cc(-c3ccc(Cl)cc3)n[nH]2)CC1	-17.0	40.3*	-3.8	/	-4.3	19.1
Cc1ccc(NC(=O)CSCC(=O)Nc2nnc(C)s2)cc1	-16.1	/	-9.3	-14.6	70.8	9.7
Cc1ccc(C(C)C)c(OCC(=O)NNC(=O)Cn2[nH]c(=O)c3ccccc3c2=O)c1	/	/	1.4	99.8	-0.1	-11.4
O=S(=O)(c1cccc(-c2csc(-c3cccnc3)n2)c1)N1CCCCC1	-20.6	1.7	-13.8	100.4	97.9*	24.4
COc1ccc(/C=C2\N=C(C)OC2=O)cc1[N+](=O)[O-]	19.5	39.1*	-8.2	100.8	-3.4	2.2
COc1ccc(NC2CCCN(C(=O)CSc3ccccc3)C2)cc1 (stereo not given)	18.9	3.1	-9.5	/	98.7*	22.4
O=C(N/N=C/c1ccc(N2CCOCC2)s1)c1ccccc1Cl	-2.1	4.8	-3.5	103.8	87.6*	22.4
Cc1cc(C(=O)CN2C(=O)c3cccc(N)c3C2=O)c(C)n1Cc1cccs1	-22.9	7.0	1.9	106.8	4.9	14.7
COc1cc(C(=S)N(C)C)ccc1O	/	-5.5	-3.9	109.3	92.1*	0.1
C/C(=N/NC(=O)c1nnn(-c2nonc2N)c1CSc1ccc(C)cc1)c1ccncc1	/	/	/	91.1	/	/
CC(C)Cc1nnc(NC(=O)C2CCCN(C(=O)c3ccc(Cl)cc3)C2)s1 (stereo not given)	/	/	/	95.7	/	/
COC(=O)[C@H](CC(C)C)NCc1cccc(CN[C@@H](CC(C)C)C(=O)OC)c1	-14.1	6.4	-5.7	103.2	2.3	19.7
O=C(N/N=C/c1ccc(O)cc1)c1cncc(Br)c1	5.0	25.6	18.2	99.3	99.5*	-6.3
